Read-outs that look alike come from different tables or passages of the source.

Series [1] has as its target LRRK2 (Homo sapiens, UniProt Q5S007). Briefly: LRRK2 kinase activity in vitro assay. Format: biochemical.
For series [2], the target named is T1, BRD4 (BD1) (Homo sapiens, UniProt O60885). Briefly: BRD4-1 AlphaScreen binding assay.
Series [3] deals with T1, BRD4 (BD1). Briefly: BRD4-1 AlphaScreen binding assay. This is another data set of the same source.
Series [4] deals with ERK5 (Homo sapiens, UniProt Q13164). The series is described as follows: ERK5 kinase activity in vitro assay. To be noted: for IC50: read-out: Enzymatic IC50 (ERK5), in vitro assay, average of 2 replicates ± SD. Format: biochemical.
Chain of ERK5 (Homo sapiens, UniProt Q13164) (Q13164 whole entry): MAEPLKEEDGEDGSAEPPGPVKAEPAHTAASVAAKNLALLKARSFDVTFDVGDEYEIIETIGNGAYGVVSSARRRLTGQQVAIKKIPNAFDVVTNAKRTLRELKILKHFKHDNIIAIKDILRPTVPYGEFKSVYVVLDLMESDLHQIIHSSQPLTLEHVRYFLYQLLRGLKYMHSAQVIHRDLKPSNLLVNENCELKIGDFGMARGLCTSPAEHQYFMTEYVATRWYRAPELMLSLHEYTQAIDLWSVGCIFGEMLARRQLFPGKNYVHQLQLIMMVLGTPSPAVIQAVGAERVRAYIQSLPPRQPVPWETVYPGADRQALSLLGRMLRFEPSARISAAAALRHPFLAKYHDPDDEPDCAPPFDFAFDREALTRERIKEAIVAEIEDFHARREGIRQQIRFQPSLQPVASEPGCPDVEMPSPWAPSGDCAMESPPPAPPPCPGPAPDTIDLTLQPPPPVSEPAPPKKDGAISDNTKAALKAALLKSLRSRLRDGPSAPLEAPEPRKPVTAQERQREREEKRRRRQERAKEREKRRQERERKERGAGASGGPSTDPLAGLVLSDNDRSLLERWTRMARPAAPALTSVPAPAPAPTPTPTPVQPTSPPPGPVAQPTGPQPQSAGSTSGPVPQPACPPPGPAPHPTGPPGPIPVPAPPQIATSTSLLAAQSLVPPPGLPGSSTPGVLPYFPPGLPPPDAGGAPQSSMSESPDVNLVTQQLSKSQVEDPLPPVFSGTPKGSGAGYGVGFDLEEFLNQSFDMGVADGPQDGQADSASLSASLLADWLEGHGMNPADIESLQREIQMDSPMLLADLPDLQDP
Series [5] deals with 797 NUT-midline carcinoma cells. The series is described as follows: 797 NMC cell viability assay. Format: cell-based. The following applies: read-out: Viability IC50 (BRD4), Cell Titer Glo, 3 days, average of 3 replicates ± SD. In short, it runs like this:
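797 NUT-midline carcinoma cells were seeded at 5,000 cells/well and exposed for 3 days to a range of test compound concentrations or DMSO. Relative cell number was read with Cell Titer Glo following the kit instructions. The methods state 6 replicates; the reported IC50 is the mean of 3 replicates ± SD.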

Series [6] concerns ERK5. Briefly: Cellular assay of ERK5. Format: cell-based, Human.
Series [7] concerns ERK5. The series is described as follows: KinomeScan kinome profiling, ERK5. Format: binding. To be noted: 1 μM, panel of 468 human kinases. In short, it runs like this:
(§1)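 KinomeScan ScanMAX binding panel, single test compound concentration of 1 μM. A hit was defined as an Ambit score below 10%.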

Series [8] deals with T2, DCAMKL2 (Homo sapiens, UniProt Q8N568).
T2 sequence (Q8N568 1-766): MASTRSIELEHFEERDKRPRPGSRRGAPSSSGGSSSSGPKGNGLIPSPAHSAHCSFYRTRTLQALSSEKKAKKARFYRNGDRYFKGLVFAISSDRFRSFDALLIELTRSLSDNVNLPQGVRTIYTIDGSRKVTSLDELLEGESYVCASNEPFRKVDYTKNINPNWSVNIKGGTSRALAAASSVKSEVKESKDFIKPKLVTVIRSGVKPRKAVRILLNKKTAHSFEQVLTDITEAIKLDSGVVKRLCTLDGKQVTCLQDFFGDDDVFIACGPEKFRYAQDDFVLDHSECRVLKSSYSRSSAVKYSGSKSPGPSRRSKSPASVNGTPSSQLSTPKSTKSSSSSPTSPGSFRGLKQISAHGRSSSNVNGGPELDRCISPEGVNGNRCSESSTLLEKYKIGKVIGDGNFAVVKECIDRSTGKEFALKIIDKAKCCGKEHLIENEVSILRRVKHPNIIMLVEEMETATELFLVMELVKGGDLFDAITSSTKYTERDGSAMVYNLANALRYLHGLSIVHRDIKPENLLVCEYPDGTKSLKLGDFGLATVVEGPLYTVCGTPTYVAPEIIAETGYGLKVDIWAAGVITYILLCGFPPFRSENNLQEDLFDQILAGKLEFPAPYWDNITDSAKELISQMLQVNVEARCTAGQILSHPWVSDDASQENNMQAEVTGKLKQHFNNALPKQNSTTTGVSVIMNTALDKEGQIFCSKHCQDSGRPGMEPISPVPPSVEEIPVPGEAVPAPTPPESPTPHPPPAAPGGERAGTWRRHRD
Briefly: KinomeScan kinome profiling, DCAMKL2. Format: binding. The following applies: 1 μM, panel of 468 human kinases. In short, it runs like this: as §1

The test system of series [9] is DCAMKL2. The series is described as follows: DCAMKL2 biochemical enzyme assay. The following applies: in vitro biochemical enzyme assays.
Series [10] can be described thus: Variable temperature 1H NMR, interconversion of conformers. Format: physicochemical.
The test system of series [11] is panel of 32 bromodomains. The series is described as follows: BROMOscan bromodomain profiling. In kind it is binding. The following applies: 10 μM.
[12] abbreviates: read-out: Biochemical IC50 (BRD4, μM) a, AlphaScreen, Dana-Farber, average of 2 replicates ± SE.
Setting [13] is: read-out: Biochemical IC50 (BRD4, μM) b, AlphaScreen, University of Oxford, average of 4 replicates ± SD.
Setting [14] is: read-out: Enzymatic IC50 (LRRK2), Adapta assay format, average of 2 replicates ± SD.
[15] abbreviates: Homo sapiens, HeLa, read-out: Cellular EC50 (ERK5, μM).

Chain of LRRK2 (Q5S007 whole entry): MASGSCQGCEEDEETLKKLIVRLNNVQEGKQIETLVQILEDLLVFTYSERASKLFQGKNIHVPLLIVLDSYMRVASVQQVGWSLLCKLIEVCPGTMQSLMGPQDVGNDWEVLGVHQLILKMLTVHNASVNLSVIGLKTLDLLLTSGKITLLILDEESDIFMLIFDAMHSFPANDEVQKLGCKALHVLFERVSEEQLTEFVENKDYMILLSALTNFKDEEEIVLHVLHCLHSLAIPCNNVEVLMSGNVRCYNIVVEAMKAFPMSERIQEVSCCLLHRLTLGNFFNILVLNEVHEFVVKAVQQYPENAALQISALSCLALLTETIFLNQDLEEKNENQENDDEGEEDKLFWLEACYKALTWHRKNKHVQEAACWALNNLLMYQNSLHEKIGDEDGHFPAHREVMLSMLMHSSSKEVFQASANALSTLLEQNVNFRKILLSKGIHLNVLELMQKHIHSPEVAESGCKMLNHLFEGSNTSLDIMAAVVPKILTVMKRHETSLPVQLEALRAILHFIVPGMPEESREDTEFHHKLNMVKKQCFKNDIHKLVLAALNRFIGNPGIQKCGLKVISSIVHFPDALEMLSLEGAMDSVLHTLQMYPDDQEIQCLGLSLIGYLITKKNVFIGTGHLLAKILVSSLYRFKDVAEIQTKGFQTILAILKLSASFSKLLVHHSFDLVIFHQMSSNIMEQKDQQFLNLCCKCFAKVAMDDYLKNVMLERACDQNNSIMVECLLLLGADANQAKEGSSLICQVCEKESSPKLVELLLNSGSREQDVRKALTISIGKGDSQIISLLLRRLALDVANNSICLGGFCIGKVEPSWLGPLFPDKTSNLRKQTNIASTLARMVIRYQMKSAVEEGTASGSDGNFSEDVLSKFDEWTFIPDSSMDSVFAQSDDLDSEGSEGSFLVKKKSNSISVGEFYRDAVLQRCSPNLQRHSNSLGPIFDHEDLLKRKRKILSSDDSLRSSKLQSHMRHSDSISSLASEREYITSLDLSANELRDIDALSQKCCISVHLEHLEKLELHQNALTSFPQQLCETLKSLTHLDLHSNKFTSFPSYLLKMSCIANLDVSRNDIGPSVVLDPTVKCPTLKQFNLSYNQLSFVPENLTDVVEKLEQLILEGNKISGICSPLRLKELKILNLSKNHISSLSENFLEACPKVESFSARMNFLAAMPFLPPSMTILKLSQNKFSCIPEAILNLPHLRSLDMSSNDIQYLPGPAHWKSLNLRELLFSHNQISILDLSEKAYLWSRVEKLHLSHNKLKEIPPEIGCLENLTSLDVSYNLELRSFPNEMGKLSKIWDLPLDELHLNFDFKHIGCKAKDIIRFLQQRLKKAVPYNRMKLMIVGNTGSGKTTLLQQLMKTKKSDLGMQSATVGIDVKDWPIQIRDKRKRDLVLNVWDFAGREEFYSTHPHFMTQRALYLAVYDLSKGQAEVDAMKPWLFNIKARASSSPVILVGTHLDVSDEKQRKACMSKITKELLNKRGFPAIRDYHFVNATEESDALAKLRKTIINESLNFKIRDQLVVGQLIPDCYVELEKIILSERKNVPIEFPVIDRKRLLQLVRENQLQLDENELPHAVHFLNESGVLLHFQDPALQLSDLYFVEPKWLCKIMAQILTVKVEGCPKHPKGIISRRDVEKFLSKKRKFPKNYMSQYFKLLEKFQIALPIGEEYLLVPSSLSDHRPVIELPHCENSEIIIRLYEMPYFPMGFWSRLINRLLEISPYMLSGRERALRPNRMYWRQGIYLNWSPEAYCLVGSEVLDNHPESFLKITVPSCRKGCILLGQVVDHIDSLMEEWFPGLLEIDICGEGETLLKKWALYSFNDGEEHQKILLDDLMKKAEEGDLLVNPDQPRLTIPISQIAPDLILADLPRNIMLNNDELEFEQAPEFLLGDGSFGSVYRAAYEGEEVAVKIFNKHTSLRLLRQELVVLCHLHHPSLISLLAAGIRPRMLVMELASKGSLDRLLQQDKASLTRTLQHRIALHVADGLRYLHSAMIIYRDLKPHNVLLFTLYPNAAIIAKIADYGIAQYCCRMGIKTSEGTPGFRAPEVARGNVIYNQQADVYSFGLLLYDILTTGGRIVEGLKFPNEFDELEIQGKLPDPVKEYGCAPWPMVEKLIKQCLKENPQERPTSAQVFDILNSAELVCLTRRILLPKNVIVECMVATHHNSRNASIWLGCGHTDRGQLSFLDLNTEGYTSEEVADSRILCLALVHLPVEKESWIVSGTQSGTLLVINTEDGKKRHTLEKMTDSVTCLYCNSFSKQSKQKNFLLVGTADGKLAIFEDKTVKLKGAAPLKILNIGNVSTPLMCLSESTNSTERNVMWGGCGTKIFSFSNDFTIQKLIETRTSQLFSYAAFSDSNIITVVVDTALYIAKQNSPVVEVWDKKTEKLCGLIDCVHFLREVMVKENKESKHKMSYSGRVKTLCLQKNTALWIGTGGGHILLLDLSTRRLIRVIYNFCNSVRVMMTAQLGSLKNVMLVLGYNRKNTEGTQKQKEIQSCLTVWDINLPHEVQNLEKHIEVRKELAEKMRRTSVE

The compound `CCOc1cc(C(=O)N2CCC(N3CCN(C)CC3)CC2)ccc1Nc1ncc2c(n1)N(S(C)(=O)=O)c1ccccc1C(=O)N2C` [AX15836, reference compound] displayed an IC50 in series [1] of 942 ± 569 nM.
Turning to `CCC(C)N1c2ccccc2C(=O)N(C)c2cnc(Nc3ccc(C(=O)N4CCC(N5CCN(C)CC5)CC4)cc3OC)nc21` (stereo not drawn) [JWG-071], the IC50 in [2] (setting [12]) is 5.42 ± 0.18 µM; in [3] (setting [13]), 6.31 ± 1.93 µM; in [4] it was 88 ± 5 nM; in series [1] (setting [14]), 109 ± 14 nM; in series [5], above 10000 nM. The “improved ERK5 activity compared to XMD17–109 (ERK5-IN-1)” value in series [4] is listed as 2 fold. The “selectivity for ERK5 relative to LRRK2” value in series [1] (in vitro biochemical enzyme assays) worked out at 1.2 folds. Besides, in [6] (read-out: Cellular EC50 (ERK5), EGF-stimulated autophosphorylation of ERK5 in Hela cells, average of 2 replicates ± SD), the EC50 came out at 0.02 ± 0.003 µM. Further, in series [7], the “Ambit score (ERK5)” value is listed as “less than 10%”. The “Ambit score (DCAMKL2)” value in series [8] was “less than 10%”. Also, the “selectivity for ERK5 relative to DCAMKL2” value in [9] is 2.5 folds. For the same compound, the “Calc ΔErac” value in series [10] (calculated energy barrier of interconversion) was 15.9 kcal/mol. Besides, in series [10] (variable temperature 1H NMR in DMSO-d6), the “Tco (coalescence temperature)” value is 60 °C.
Regarding `CC(C)Oc1cc(C(=O)N2CCC(N3CCN(C)CC3)CC2)ccc1Nc1ccc2c(n1)N(C1CCCC1)c1ccccc1C(=O)N2C` [JWG-115], the “decrease of activity against BRD4 compared to the pyrimidine analogs XMD11–50 and JWG-047” value in [2] (pyridine vs pyrimidine core) is 4–8 fold. The IC50 is 1 µM in [2] (read-out: BRD4 IC50, value as stated in text); 1.08 ± 0.05 µM in series [2] (setting [12]); 1.1 ± 0.05 µM in series [3] (setting [13]); above 10000 nM in [4]; above 3300 nM in series [1] (setting [14]). Also, the “BROMOscan binding among BET family” value in [11] is reported as “strong binding”. Besides, in series [11], the “BROMOscan binding outside BET family” value is “no binding”.
`COc1cc(C(=O)N2CCC(N3CCN(C)CC3)CC2)ccc1Nc1ncc2c(n1)N(C)c1ccccc1C(=O)N2C` [XMD11–50 (LRRK2-IN-1)]: the IC50 in series [1] was determined as 3.4 ± 1.7 nM. In series [6] (setting [15]), the EC50 came to […].
Regarding `CCOc1cc(C(=O)N2CCC(N3CCN(C)CC3)CC2)ccc1Nc1ncc2c(n1)N(C1CCCC1)c1ccccc1C(=O)N2C` [XMD17–109 (ERK5-IN-1), reference compound], the IC50 in [2] turned out to be 0.217 ± 0.008 µM; in [3] it was 0.68 ± 0.03 µM. Further, the EC50 in [6] (setting [15]) is […].

Values taken from paper PMC6333101 (ACS chemical biology, 2018).
